Measurements reported in ChEMBL document CHEMBL3860059, “Design, Synthesis, and Biological Evaluation of First-in-Class Dual Acting Histone Deacetylases (HDACs) and Phosphodiesterase 5 (PDE5) Inhibitors for the Treatment of Alzheimer's Disease” (J Med Chem, 2016).

Legend:
[1] = Selectivity ratio of pLC50 for mouse primary glial cells to pLC50 for human THLE2 cells; type: ADME, cell-based; settings: mouse primary glial cells versus THLE2 cells
[2] = target: cGMP-specific 3',5'-cyclic phosphodiesterase (Homo sapiens, UniProt O76074); experiment: Inhibition of full length recombinant human N-terminal GST-tagged PDE5A1 expressed in baculovirus infected Sf9 cells using cGMP as substrate after 30 mins by HTRF assay
Histone deacetylase 1 = Histone deacetylase 1 (Homo sapiens, UniProt Q13547); experiment: Inhibition of full length recombinant human C-terminal His/Flag-tagged HDAC1 expressed in baculovirus infected Sf9 cells using fluorogenic HDAC substrate after 30 mins by fluorescence analysis
Chain of Histone deacetylase 1 (Q13547 whole entry): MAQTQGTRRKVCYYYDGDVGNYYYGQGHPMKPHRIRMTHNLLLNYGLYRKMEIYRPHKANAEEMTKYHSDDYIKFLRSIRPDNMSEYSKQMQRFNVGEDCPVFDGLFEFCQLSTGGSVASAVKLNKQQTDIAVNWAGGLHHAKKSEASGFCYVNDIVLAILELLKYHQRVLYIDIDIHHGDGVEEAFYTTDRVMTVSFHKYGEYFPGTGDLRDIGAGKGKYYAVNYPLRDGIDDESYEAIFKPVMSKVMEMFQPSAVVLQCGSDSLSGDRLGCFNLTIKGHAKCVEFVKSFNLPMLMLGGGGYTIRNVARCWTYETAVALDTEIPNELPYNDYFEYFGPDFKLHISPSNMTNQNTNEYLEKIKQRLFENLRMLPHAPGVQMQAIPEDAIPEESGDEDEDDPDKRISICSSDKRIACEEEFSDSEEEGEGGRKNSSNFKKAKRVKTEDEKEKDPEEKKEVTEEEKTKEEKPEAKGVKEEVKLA
Procedure, shortened: (§1)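 Full-length human recombinant HDAC1 (0.4 μg/mL final), HDAC2 (1.5 μg/mL), HDAC3/NCOR2 (0.1 μg/mL) or HDAC6 (3.6 μg/mL) with 10 μM fluorogenic acetyl-lysine substrate and 0.1 mg/mL BSA, 1% DMSO, 30 min at 37 °C; lysine developer 20 min at room temperature; fluorescence ex 355/em 460 nm. Vehicle = positive control, no enzyme = negative; IC50 from curve fit.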

Histone deacetylase 2 = Histone deacetylase 2 (Homo sapiens, UniProt Q92769); experiment: Inhibition of full length recombinant human C-terminal His-tagged HDAC2 expressed in baculovirus infected Sf9 cells using fluorogenic HDAC substrate after 30 mins by fluorescence analysis; procedure, shortened: as §1
Chain of Histone deacetylase 2 (Q92769 whole entry): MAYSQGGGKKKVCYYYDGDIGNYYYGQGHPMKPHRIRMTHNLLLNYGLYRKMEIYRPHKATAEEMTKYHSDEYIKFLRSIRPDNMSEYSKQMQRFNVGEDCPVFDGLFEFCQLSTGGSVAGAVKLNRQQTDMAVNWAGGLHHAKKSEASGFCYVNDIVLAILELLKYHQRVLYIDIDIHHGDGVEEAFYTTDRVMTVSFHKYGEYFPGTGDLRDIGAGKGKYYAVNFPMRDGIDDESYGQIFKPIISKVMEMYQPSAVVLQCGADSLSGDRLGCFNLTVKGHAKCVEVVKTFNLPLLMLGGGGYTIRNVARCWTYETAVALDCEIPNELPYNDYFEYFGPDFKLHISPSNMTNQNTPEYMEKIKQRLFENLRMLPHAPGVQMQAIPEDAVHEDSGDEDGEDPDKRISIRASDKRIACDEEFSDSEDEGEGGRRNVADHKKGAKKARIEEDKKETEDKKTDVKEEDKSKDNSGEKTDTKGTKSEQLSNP

[3] = target: T1, Protein deacetylase HDAC6 (Homo sapiens, UniProt Q9UBN7); experiment: Inhibition of full length recombinant human N-terminal GST tagged HDAC6 expressed in baculovirus infected Sf9 cells using fluorogenic HDAC substrate after 30 mins by fluorescence analysis; procedure, shortened: as §1
T1 sequence (Q9UBN7 whole entry): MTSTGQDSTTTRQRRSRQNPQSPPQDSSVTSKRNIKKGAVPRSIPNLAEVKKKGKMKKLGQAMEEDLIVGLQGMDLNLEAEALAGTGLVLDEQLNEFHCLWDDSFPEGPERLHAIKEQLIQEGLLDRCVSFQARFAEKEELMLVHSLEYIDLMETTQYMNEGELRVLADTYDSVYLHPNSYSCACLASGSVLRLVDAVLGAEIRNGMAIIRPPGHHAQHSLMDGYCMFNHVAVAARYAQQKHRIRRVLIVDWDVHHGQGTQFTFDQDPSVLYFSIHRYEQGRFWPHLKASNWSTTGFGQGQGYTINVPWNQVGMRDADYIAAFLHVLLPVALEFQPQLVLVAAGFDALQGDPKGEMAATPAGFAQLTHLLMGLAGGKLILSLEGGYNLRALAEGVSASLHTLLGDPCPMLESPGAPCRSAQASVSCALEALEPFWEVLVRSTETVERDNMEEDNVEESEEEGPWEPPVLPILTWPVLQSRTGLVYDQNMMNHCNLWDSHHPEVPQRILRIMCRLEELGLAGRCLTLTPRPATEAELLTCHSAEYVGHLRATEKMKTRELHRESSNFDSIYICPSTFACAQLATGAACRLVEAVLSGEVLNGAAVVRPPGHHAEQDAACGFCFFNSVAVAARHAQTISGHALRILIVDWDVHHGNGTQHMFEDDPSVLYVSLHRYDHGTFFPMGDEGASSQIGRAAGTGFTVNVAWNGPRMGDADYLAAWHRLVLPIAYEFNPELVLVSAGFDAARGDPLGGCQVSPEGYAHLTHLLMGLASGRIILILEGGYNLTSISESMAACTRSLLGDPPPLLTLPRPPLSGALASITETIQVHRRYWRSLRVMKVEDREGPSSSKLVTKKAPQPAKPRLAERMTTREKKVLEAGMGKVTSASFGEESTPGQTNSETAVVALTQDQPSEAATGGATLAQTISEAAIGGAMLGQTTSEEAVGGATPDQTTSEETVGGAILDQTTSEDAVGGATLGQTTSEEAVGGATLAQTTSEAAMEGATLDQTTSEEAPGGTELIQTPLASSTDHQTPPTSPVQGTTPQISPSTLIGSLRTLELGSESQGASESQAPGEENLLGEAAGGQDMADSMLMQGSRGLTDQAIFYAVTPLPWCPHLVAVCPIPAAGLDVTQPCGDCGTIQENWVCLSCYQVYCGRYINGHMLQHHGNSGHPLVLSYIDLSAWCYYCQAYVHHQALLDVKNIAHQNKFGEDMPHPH

[4] = Selectivity ratio of pIC50 for full length recombinant human C-terminal His/Flag-tagged HDAC1 expressed in baculovirus infected Sf9 cells to pIC50 for full length recombinant human N-terminal GST tagged HDAC6 expressed in baculovirus infected Sf9 cells
[5] = Passive membrane permeability of the compound at 50 uM after 18 hrs by PAMPA; type: ADME; settings: read-out: Peff
Procedure, shortened: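 PAMPA: 50 μM donor solution in PBS/EtOH 70:30 over PVDF membrane precoated with PBL/dodecane (20 mg/mL); PBS/EtOH acceptor; 18 h at 20 °C without shaking; duplicates; donor and acceptor concentrations by UV absorbance corrected against vehicle.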

[6] = Cytotoxicity against human THLE2 cells assessed as reduction in cell viability after 72 hrs by ATP Vialight assay; type: toxicity, cell-based, THLE-2; settings: read-out: LC50
Procedure, shortened: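 Immortalized human liver THLE-2 cells in BEGM with 0.7 μg/mL phosphoethanolamine, 0.5 ng/mL EGF, antibiotics and 10% FBS, seeded at 10,000 cells/well and left 24 h at 37 °C. Compounds were added at final 0–100 μM in 1% DMSO for 72 h. Cellular ATP was read by luminescence after 45 min lysis.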

[7] = Cytotoxicity against mouse primary glial cells assessed as reduction in cell viability after 72 hrs by luminescence based ATPlite assay; type: toxicity; settings: read-out: LC50
Procedure, shortened: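 Primary neuron/glia cultures from embryonic mouse brain were grown 5 days at 37 °C (5% CO2) to allow neuron formation. Compounds were then added at final 0–100 μM in 1% DMSO for 72 h. Cellular ATP was read by luminescence after 10 min with reagent at room temperature.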

[8] = target: Histone deacetylase 3/Nuclear receptor corepressor 2 (HDAC3/NCoR2) (Homo sapiens, UniProt O15379); experiment: Inhibition of full length recombinant human C-terminal His-tagged HDAC3/N-terminal GST-tagged NCOR2 (395 to 489 residues) expressed in baculovirus infected Sf9 cells using fluorogenic HDAC substrate after 30 mins by fluorescence analysis
Chain of Histone deacetylase 3/Nuclear receptor corepressor 2 (HDAC3/NCoR2) (O15379 whole entry, the tested form may be a part): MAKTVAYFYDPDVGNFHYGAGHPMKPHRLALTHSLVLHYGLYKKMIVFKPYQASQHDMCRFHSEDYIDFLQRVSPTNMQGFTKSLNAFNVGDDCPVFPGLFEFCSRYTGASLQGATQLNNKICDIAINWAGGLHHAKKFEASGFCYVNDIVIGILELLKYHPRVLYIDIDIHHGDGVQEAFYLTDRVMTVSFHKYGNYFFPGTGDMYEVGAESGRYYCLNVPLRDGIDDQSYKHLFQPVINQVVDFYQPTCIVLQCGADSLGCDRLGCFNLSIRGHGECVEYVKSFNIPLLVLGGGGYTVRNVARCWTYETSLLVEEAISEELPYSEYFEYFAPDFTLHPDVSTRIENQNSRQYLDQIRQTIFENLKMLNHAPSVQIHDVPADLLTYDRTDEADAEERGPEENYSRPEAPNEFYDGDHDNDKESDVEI
Chain of Histone deacetylase 3/Nuclear receptor corepressor 2 (HDAC3/NCoR2) (Q9Y618 whole entry, further chain, the tested form may be a part): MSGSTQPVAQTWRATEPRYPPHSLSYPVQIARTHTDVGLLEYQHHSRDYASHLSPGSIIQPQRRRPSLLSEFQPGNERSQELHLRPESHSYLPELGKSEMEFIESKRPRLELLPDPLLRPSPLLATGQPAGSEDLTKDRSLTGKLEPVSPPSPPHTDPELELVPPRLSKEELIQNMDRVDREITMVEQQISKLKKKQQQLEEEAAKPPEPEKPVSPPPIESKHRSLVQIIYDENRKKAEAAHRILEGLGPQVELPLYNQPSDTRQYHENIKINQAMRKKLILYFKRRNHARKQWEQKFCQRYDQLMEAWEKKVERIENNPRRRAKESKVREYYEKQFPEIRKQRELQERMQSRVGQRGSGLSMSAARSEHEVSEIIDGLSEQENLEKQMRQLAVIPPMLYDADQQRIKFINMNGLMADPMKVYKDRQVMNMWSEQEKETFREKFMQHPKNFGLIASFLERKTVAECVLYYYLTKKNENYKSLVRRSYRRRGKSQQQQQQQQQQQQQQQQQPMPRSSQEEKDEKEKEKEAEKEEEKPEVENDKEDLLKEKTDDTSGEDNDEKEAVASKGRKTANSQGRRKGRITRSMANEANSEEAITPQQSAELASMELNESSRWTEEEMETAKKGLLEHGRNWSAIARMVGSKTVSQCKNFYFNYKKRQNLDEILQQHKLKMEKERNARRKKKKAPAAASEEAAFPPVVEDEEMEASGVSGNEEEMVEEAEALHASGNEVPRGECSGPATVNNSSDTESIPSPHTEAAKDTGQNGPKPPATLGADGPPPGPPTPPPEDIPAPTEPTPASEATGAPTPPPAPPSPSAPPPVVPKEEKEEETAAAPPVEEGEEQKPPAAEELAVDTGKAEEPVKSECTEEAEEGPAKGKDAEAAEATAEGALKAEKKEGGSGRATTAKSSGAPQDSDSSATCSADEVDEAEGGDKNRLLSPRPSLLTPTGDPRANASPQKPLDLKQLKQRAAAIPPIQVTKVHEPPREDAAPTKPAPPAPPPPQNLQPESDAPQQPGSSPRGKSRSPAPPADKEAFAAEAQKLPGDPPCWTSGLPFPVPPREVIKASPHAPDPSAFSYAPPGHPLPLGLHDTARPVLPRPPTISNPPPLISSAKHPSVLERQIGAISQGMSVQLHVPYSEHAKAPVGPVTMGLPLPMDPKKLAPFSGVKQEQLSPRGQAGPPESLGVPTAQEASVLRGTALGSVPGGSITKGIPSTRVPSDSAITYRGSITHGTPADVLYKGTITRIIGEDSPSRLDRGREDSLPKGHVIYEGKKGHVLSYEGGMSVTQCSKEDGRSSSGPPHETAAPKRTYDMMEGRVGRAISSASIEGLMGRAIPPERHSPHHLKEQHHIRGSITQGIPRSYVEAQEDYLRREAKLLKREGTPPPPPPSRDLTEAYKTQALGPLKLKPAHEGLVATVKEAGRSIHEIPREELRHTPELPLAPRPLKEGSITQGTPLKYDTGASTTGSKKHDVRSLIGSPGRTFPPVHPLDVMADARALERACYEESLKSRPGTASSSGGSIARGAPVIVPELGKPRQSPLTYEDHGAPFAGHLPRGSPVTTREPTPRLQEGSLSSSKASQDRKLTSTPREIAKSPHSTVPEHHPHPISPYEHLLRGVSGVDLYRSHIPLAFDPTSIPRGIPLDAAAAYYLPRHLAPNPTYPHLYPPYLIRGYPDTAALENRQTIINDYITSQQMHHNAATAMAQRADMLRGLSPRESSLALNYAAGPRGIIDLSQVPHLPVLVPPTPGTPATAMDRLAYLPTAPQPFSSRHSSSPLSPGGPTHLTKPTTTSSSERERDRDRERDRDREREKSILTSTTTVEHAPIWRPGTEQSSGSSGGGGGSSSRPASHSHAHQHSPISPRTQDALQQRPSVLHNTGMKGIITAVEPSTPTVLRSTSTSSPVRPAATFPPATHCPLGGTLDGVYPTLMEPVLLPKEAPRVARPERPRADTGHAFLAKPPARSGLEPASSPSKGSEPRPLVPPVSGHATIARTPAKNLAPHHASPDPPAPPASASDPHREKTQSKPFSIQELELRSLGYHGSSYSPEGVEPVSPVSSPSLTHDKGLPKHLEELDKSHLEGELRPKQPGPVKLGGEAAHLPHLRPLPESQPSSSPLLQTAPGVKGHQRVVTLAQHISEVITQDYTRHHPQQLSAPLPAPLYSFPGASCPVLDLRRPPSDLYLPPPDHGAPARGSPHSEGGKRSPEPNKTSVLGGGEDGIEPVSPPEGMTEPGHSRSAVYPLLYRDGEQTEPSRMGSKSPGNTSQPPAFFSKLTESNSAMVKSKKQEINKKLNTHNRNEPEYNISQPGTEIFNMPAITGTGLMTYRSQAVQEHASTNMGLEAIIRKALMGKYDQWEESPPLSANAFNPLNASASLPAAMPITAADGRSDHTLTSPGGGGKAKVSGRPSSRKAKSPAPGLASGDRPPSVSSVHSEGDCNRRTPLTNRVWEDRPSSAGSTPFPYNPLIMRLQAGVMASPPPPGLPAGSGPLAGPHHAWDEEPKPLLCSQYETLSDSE

[9] = Selectivity ratio of pIC50 for full length recombinant human N-terminal GST tagged HDAC6 expressed in baculovirus infected Sf9 cells to pIC50 for full length recombinant human C-terminal His/Flag-tagged HDAC1 expressed in baculovirus infected Sf9 cells
[10] = Lipophilicity, log D of the compound at pH 7.4; type: physicochemical; settings: buffer
[11] = Dissociation constant, pKa of the compound; type: physicochemical

Row | Compound | selectivity ratio [1] | IC50 [2] [nM] | IC50 (Histone deacetylase 1) [nM] | IC50 (Histone deacetylase 2) [nM] | IC50 [3] [nM] | Ratio pIC50 [4] | Papp at 18 h, 50 µM [5] [×10⁻⁶ cm/s] | CC50 at 72 h [6] [nM] | CC50 at 72 h [7] [nM] | IC50 [8] [nM] | Ratio pIC50 [9] | logD [10] | pKa [11]
1 | CCCc1nn(C)c2c(=O)[nH]c(-c3cc(C4CC(C(=O)NO)C4)ccc3OCC)nc12 (stereo not drawn) | < 0.4 | 17 | 554 | 1860 | 130 | > 0.6 | 1.37 |  |  |  |  |  | 
2 | CN1CC(=O)N2[C@H](c3ccc4c(c3)OCO4)c3[nH]c4ccccc4c3C[C@@H]2C1=O |  |  |  |  |  |  | 2.68 | 60300 | 110000 |  |  |  | 
3 | CCCc1nn(C)c2c(=O)[nH]c(-c3cc(S(=O)(=O)Nc4ccc(/C=C/C(=O)NO)cc4)ccc3OCC)nc12 | < 0.4 | 1 | 356 | 1310 | 84 |  | 0.23 | 27400 | 30300 |  |  |  | 
4 | CCCc1nn(C)c2c(=O)[nH]c(-c3cc(S(=O)(=O)N4CCN(c5ncc(C(=O)NO)cn5)CC4)ccc3OCC)nc12 | < 0.4 | 3 | 8 | 117 | 268 |  | 0.72 | 1460 | 2150 | 36 | > 1 |  | 
5 | CCCc1nn(C)c2c(=O)[nH]c(-c3cc(S(=O)(=O)NC4CCN(c5ncc(C(=O)NO)cn5)CC4)ccc3OCC)nc12 | < 0.4 | 0.6 | 57 | 341 | 59 |  | 0.1 | 11900 | 4950 | 54 |  |  | 
6 | O=C(CCCCCCC(=O)Nc1ccccc1)NO [VORINOSTAT] |  |  |  |  |  |  | 0.23 | 3590 | 4910 |  |  | 2 | 
7 | CCCc1nn(C)c2c(=O)[nH]c(-c3cc(N4CCC(CC(=O)NO)CC4)ccc3OCC)nc12 | < 0.4 | 65 | 5860 | > 20000 | 1090 |  | 0.49 | 88700 | > 100000 |  |  |  | 
8 | CCCc1nn(C)c2c(=O)[nH]c(-c3cc(CC4CCN(c5ccc(C(=O)NO)cn5)CC4)ccc3OCC)nc12 |  | 57 | 1880 | 6430 | 395 |  |  |  |  |  |  |  | 8.29
9 | CCCc1nn(C)c2c(=O)[nH]c(-c3cc(CC4CCN(c5ncc(C(=O)NO)cn5)CC4)ccc3OCC)nc12 | < 0.4 | 7 | 63 | 335 | 1250 |  | 0.41 |  |  | 51 | 1.4 |  | 7.85
10 | CCCc1nn(C)c2c(=O)[nH]c(-c3cc(S(=O)(=O)N4CCN(Cc5ccc(/C=C/C(=O)NO)cc5)CC4)ccc3OCC)nc12 |  | 2 | 1340 | 6970 | 89 | > 1 |  |  |  |  |  |  | 
11 | CCCc1nn(C)c2c(=O)[nH]c(-c3cc(CC4CCN(c5ccc(C(=O)NO)cc5)CC4)ccc3OCC)nc12 |  | 121 | > 20000 | > 20000 | > 20000 |  |  |  |  |  |  |  | 8.73
